Most compounds without a hit are left out; they make up all but 1.7% or so of the library.
IDE cell activ: activators of human insulin-degrading enzyme in cells; P14735; HEK cells, FAbeta-B cleavage, fluorescence polarization; 0% vehicle, 100% cell-free pure enzyme wells; activation, % at 5.96 µM; actives 0.073% (n = 340,000); AID 493087;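 active means activation above the mean of all tested compounds plus 3 SD, set per screening campaign, cut at about 17% in these data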
Target sequence (P14735 whole entry, looked up): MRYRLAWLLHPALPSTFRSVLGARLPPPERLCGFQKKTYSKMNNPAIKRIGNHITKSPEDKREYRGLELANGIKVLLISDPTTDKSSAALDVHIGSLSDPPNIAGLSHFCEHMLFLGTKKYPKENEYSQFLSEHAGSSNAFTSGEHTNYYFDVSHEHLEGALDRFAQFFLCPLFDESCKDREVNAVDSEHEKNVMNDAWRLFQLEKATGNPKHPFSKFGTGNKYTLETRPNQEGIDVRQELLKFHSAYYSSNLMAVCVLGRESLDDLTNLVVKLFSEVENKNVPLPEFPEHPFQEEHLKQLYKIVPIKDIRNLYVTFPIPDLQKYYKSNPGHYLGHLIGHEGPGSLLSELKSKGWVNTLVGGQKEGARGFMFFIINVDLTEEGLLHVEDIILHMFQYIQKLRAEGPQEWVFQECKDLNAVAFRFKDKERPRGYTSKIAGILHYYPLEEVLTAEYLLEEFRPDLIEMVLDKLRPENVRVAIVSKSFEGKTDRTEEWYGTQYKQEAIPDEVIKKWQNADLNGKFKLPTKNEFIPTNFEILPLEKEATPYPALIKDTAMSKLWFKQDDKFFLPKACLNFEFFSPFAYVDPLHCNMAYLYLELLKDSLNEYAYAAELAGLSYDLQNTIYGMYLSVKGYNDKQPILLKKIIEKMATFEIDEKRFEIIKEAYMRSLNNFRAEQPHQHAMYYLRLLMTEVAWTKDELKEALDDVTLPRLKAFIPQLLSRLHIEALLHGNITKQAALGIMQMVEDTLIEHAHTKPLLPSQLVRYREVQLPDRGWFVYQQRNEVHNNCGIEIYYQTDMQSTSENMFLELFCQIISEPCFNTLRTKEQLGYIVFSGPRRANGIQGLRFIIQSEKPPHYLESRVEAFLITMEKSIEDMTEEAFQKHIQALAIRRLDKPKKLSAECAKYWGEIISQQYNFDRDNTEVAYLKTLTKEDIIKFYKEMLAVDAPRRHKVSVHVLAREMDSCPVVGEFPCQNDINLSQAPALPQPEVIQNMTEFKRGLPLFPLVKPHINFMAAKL
IDE cell inh: cellular human IDE inhibition; HEK cells, FAbetaB cleavage, fluorescence polarization; inhibition, % at 5.59 µM; P14735; actives 0.41% (n = 320,000);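 active means percent inhibition above the average of all tested compounds plus 3 SD, set per screening campaign, cut at about 16% in these data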;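 further: IDE supplied by intact live HEK cells; FP after avidin binding of uncleaved biotin substrate so inhibition keeps polarization high; 0% = DMSO wells and 100% = 60 µM reference IDE inhibitor Ii1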
TPT1 inh: C. albicans TPT1 enzyme inhibition | recombinant caTPT1, FP RNA substrate dephosphorylation | inhibition, % at 5 µM | actives 0.81% (n = 300,000);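 active means inhibition above the mean of all tested compounds plus 3 SD, set per screening campaign, cut at about 24% in these data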;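 further: plate controls were DMSO alone for no effect and ferristatin control at 100 nM for full effect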
CSN inh: CSN deneddylation inhibition | Q92905 | actives 0.38% (n = 360,000) | Purified CSN, SCF-Nedd8-OG deneddylation, fluorescence polarization | inhibition, % at 12.5 µM;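 active means pattern-corrected inhibition above about 35%, with an unprinted fluorescence ratio check between 0.5 and 1.5, limit read from the data, passing the limit was not always enough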;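 further: 0% = enzyme with substrate and 100% = substrate without enzyme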
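Assay system: Purified human Csn5 enzyme expressed in HEK293T cells | Amount: Enzyme 0.24 nM | Measured by: Fluorescence polarization readout | Medium: Tris/NaCl/DTT buffer, pH 7.5 | Compound dosing: One concentration, 12.5 µM, 0.25% DMSO | Times: 90 min incubation of compound, enzyme and substrate at room temperature | Control set: no-enzyme wells high, enzyme-with-substrate wells low | Read-out: % inhibition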
HNF4A DNA FP: change in binding of human HNF4 alpha to DNA | P41235 | HNF4a-FITC DNA binding, fluorescence polarization, 1 h | activity change, % at 10 µM | actives 0.3% (n = 360,000) | AID 1224865; in the data active means activity change above about 30%, passing the limit was not always enough
Rpn11 block: blocks the human proteasome subunit Rpn11. actives 0.59% (n = 360,000). human 26S proteasome, Ub4-pepOG fluorescence polarization; 20S core pre-blocked with epoxomicin. O00487. calls only at 20 µM;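 active means inhibition at 20 µM, scaled to each plate's controls, above about 33%, limit read from the data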
IDE inh confirm: confirmation of human insulin-degrading enzyme inhibitors in cells; inhibition, % at 5.59 µM; actives 51% (n = 1,200); shares compounds with IDE cell inh; AID 435028; HEK cells, FAbetaB cleavage, fluorescence polarization;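 active means mean inhibition across triplicate wells above the cutoff set by the earlier primary insulin-degrading enzyme screen, cut at about 16% in these data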;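 further: 0% = DMSO wells and 100% = 60 µM reference IDE inhibitor Ii1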
HEK cytotox: HEK cell cytotoxicity, counter-screen for IDE inhibitors; shares compounds with IDE cell inh; actives 28% (n = 1,200); HEK293 cytotoxicity, ATP luminescence; inhibition, % at 5.59 µM; AID 449730; in the data active means inhibition above about 22%;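 further: 0% = vehicle wells and 100% = reference cytotoxic drug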
Starred values were filed as active, the others as inactive; i = inactive; · = not tested or not shown.

SMILES	IDE cell activ	IDE cell inh	TPT1 inh	CSN inh	HNF4A DNA FP	Rpn11 block	IDE inh confirm	HEK cytotox
COc1cc(/C=C2\CCC/C(=C\c3ccc(O)c(OC)c3)C2=O)ccc1O	-4.8	-1.1	10.7	5.4	-3.0	i	·	·
Oc1ccc(Br)cc1C=Nc1ccc2c3c(cccc13)CC2	-3.5	22.5*	7.5	7.3	29.9	·	1.1	9.8
COC(=O)c1c(NC(=O)COC(=O)CCS(=O)(=O)c2ccc(C)cc2)sc(C)c1C	2.8	0.3	3.9	-0.5	2.6	i	·	·
CCCCCN(C(=O)CCC(=O)OCC(=O)c1ccc(CCC)cc1)c1c(N)n(CCCC)c(=O)[nH]c1=O	-18.6	23.6*	-6.2	1.7	0.2	i	21.1*	8.1
Cc1ccc(C(=O)/C=C/c2cc(Br)cc(Br)c2O)o1	-12.8	16.5*	9.2	11.4	-7.5	i	26.5*	20.9
COc1cc(/C=C/C(=O)O)ccc1O	2.6	-6.7	-3.3	5.5	2.9	i	·	·
CCN1CCc2c(sc(NC(=S)NC(=O)c3ccccc3)c2C#N)C1	-7.4	25.7*	28.3*	47.7*	9.2	i	3.7	16.2
COc1ccc(C2C=C(c3ccc(C)cc3)Nc3ncnn32)cc1 (configuration not stated)	-3.0	·	·	-4.3	1.4	i	·	·
COc1ccc2oc(C(=O)OCC(=O)N3CCN(c4ccccc4)CC3)c(C)c2c1	-5.5	6.7	-0.8	-1.0	0.3	i	·	·
COc1ccc(OCCNC(=O)Nc2cc(F)c(F)cc2Cl)cc1	-8.8	17.6*	-0.3	-1.5	2.5	i	2.5	5.6
Nc1cnnc(N/N=C\c2ccccc2)c1Cl	-1.6	-2.6	-3.0	-2.0	-4.2	i	·	·
NS(=O)(=O)c1cccc(NC(=O)CCCNC(=O)c2ccc(Cl)cc2)c1	3.2	1.8	2.5	1.3	0.5	i	·	·
O=C(C1CCCCC1)N1CCN(c2ccnc3cc(Cl)ccc23)CC1	-43.9	23.8*	6.2	-1.2	3.6	i	23.0*	42.4*
CCOc1ccc(NC(=O)COC(=O)c2cc([N+](=O)[O-])ccc2N2CCOCC2)cc1	0.5	2.3	-4.5	1.1	-0.7	i	·	·
CCOC(=O)[C@]12Cc3c(cc(OC)c(OC)c3OC)[C@H]1N(CCC(=O)OC)C(=O)c1cc(OC)ccc12	·	·	·	-1.9	-2.5	·	·	·
CC(Sc1nnnn1C1CC1)C(=O)N1c2ccccc2NC(=O)C1(C)C (configuration not stated)	-3.8	-1.9	·	2.6	-3.8	i	·	·
COc1ccc(NC(=O)COC(=O)c2ccc(OCc3c(C)noc3C)cc2)cc1OC	0.3	4.8	-2.6	-1.9	3.7	i	·	·
Cc1ccc(C)c(-n2sc3ccc(F)cc3c2=O)c1	-22.3	36.5*	·	2.8	-2.4	i	18.8*	69.3*
COc1ccc(NS(=O)(=O)c2cc(NC(=O)c3ccncc3)ccc2N2CCOCC2)cc1	1.9	-2.7	0.6	-10.2	0.2	i	·	·
Cc1nc(Nc2nc(CSc3nc4ccccc4[nH]3)cc(=O)[nH]2)nc2ccccc12	-38.4	44.5*	1.1	-0.5	2.8	i	10.0	42.0*
Cc1[nH]n(-c2ccccc2)c(=S)c1C=Nc1ccc([N+](=O)[O-])cc1	-32.5	19.9*	-1.0	-1.6	3.4	i	3.4	17.7
COc1ccccc1N/C(N)=N/c1nc(C(F)(F)F)cc(=O)[nH]1	-9.1	18.4*	6.9	-1.1	6.1	i	7.3	11.8
O=C(N/N=C/c1ccccc1C(F)(F)F)c1ccc2nc[nH]c2c1	7.0	0.6	1.3	1.0	-0.3	i	·	·
CCn1cc(C2C(C(=O)Nc3ccc(Br)cn3)=C(C)NC3=C2C(=O)CCC3)c(C)n1 (configuration not stated)	-2.0	1.5	-3.3	2.1	-1.5	i	·	·
CCOc1ccc(N2C(=O)CC(N3CCN(c4ccccc4F)CC3)C2=O)cc1 (configuration not stated)	-5.9	4.8	-6.3	1.1	-2.4	i	·	·
SMILES	IDE cell activ	IDE cell inh	TPT1 inh	CSN inh	HNF4A DNA FP	Rpn11 block	IDE inh confirm	HEK cytotox
Cc1[nH]c(=O)[nH]c(=S)c1C(=O)Nc1ccc(Cl)c(Cl)c1	-13.3	25.9*	-1.0	-0.4	-2.1	i	2.3	10.8
CC1CC(=O)Nc2ccccc2N1C(=O)COc1ccc2ccccc2c1 (configuration not stated)	5.1	0.3	·	3.4	-7.5	i	·	·
ClC(Cl)(c1nnnn1-c1ccccc1)c1nnnn1-c1ccccc1	-25.6	59.5*	0.3	14.9	0.7	i	9.7	120.8*
COc1cc(C=C2NC(=O)NC2=O)ccc1O	·	·	·	-0.7	-2.1	i	·	·
N#Cc1cccc(S(=O)(=O)N2CCN(c3ccnc4cc(Cl)ccc34)CC2)c1	-33.5	19.6*	2.8	-0.5	-1.8	i	8.0	17.3
Cc1ccc(NC(=O)c2sc3nc(C)cc(C)c3c2N)cc1	-12.6	21.4*	-0.1	-0.9	-3.2	i	8.0	13.3
COc1ccccc1NC(=O)N1CCN(c2ccnc3cc(Cl)ccc23)CC1	-27.6	23.4*	0.6	4.4	-1.3	i	14.7	11.6
CC(=O)Nc1cccc(-c2ccnc3c2CC(C(=O)Nc2cccc(Oc4ccccc4)c2)O3)c1 (configuration not stated)	·	·	·	-2.1	3.5	i	·	·
Nc1ccc2c3c(cccc13)CC2	-4.7	42.6*	1.1	1.7	7.3	i	2.6	4.1
Cc1cc(N/N=C/c2c[nH]c3ccccc23)c2ccccc2n1	3.2	-1.1	-1.8	-1.2	-0.3	i	·	·
COc1ccc(-c2cc(C(=O)Nc3cc(C)nn3-c3ccccc3)no2)cc1	7.4	2.5	-4.7	-0.5	0.6	i	·	·
CC1=CC(C)(C)Nc2ccc(OC(=O)C(C)N3C(=O)c4ccccc4C3=O)cc21 (configuration not stated)	-9.0	25.7*	-4.4	2.5	0.4	i	24.2*	76.2*
Cc1cccc(N2C(=O)c3cccc4c(N)ccc(c34)C2=O)c1	-42.5	72.6*	-71.0	-75.4	-98.3	i	96.2*	3.6
Cn1c(CN2CCOCC2)nnc1SCC(=O)NCCc1ccccc1	-21.4	21.2*	0.1	0.3	1.9	i	11.8	6.1
O=C(CN1CCN(Cc2ccccc2Cl)CC1)N/N=C/C=C/c1ccccc1[N+](=O)[O-]	-18.1	22.1*	-3.7	-12.6	3.4	i	9.6	12.1
CCOC(=O)C1=C(CSc2nc3c(cc2C#N)CCC3)OC(N)=C(C#N)C1c1ccccc1 (configuration not stated)	-7.9	17.4*	3.8	-1.5	2.6	i	0.1	7.8

Screening results from PubChem BioAssay.
